{"data": "Measured values from different studies", "organism": "Staphylococcus aureus", "note": "Lines come from different studies, so protocols differ."}
{"SMILES": "COC(=O)c1cc(-c2cccc(NC(=O)Nc3ccc(Cl)c(C(F)(F)F)c3)c2)on1", "test": "microbial growth, broth dilution", "system": "ATCC29213", "endpoint": "MIC", "result": "> 64 µg/mL"}
{"SMILES": "CC1(C)CC[C@]2(C(=O)O)CC[C@]3(C)C(=CC[C@@H]4[C@@]5(C)CC[C@H](O)C(C)(C)[C@@H]5CC[C@]43C)[C@@H]2C1", "test": "microbial growth", "system": "USA400", "endpoint": "MIC", "result": "256 µg/mL"}
{"SMILES": "CCOc1ccc(-c2nc3ccccc3n2Cc2ccccc2)cc1", "test": "microbial growth, broth dilution", "system": "ATCC43300 MRSA", "conditions": "drug-resistant strain", "endpoint": "MIC", "result": "64 µg/mL"}
{"SMILES": "CC1(C)S[C@@H]2[C@H](NC(=O)[C@H](N)c3ccccc3)C(=O)N2[C@H]1C(=O)O", "test": "microbial growth, well diffusion", "system": "ATCC25923", "conditions": "60000 µg/mL", "endpoint": "inhibition zone", "result": "35 mm"}
{"SMILES": "CC1(c2ccccc2O)Nn2c(nc(-c3ccc(Cl)cc3)c(C#N)c2=O)N1C(Cc1c[nH]c2ccccc12)C(=O)O (centres unmarked)", "test": "microbial killing", "conditions": "drug-resistant strain", "endpoint": "MBC", "result": "100 µg/mL"}
{"SMILES": "O[C@]12C=C(c3nccc4c3[nH]c3ccccc34)[C@@H]3CCN(CCCC/C=C\\CC1)C[C@@]31C[C@@H]3/C=C\\CCCCN3[C@H]12", "test": "microbial growth", "system": "MRSA", "conditions": "drug-resistant strain", "endpoint": "IC50", "result": "0.7 µg/mL"}
{"SMILES": "COC(=O)c1cc(-c2cccc(NC(=O)Nc3ccc(C(F)(F)F)cc3)c2)on1", "test": "microbial growth, broth dilution", "system": "ATCC29213", "endpoint": "MIC", "result": "8 to 16 µg/mL"}
{"SMILES": "O=C(O)c1cn(C2CC2)c2cc(N3CCNCC3)c(F)cc2c1=O", "test": "microbial growth", "system": "ATCC29213", "endpoint": "IC50", "result": "0.13 µg/mL"}
{"SMILES": "COC(=O)c1cc(-c2cccc(NC(=O)Nc3ccccc3F)c2)on1", "test": "microbial growth, broth dilution", "system": "ATCC29213", "endpoint": "MIC", "result": "> 64 µg/mL"}
{"SMILES": "O=[N+]([O-])c1ccc(-c2nc3ccccc3[nH]2)cc1", "test": "microbial growth, broth dilution", "system": "ATCC43300 MRSA", "conditions": "drug-resistant strain", "endpoint": "MIC", "result": "256 µg/mL"}
{"SMILES": "COC(=O)c1cc(-c2cccc(NC(=O)Nc3ccc(OC)cc3)c2)on1", "test": "microbial growth, broth dilution", "system": "ATCC29213", "endpoint": "MIC", "result": "> 64 µg/mL"}
{"SMILES": "Cc1c(NN=C(C#N)C2=NC(=O)CS2)c(=O)n(-c2ccccc2)n1C", "test": "microbial killing, broth dilution", "endpoint": "MBC", "result": "1 µg/mL"}
{"SMILES": "CSc1ccc(-c2nc3ccc(C)cc3[nH]2)cc1", "test": "microbial growth, broth dilution", "system": "ATCC43300 MRSA", "conditions": "drug-resistant strain", "endpoint": "MIC", "result": "32 µg/mL"}
{"SMILES": "O=C(O)c1cn(C2CC2)c2cc(N3CCNCC3)c(F)cc2c1=O", "test": "microbial killing", "endpoint": "MBC", "result": "0.019 µg/mL"}
{"SMILES": "C=CCn1c(-c2ccc(Cl)cc2)nc2ccccc21", "test": "microbial growth, broth dilution", "system": "ATCC43300 MRSA", "conditions": "drug-resistant strain", "endpoint": "MIC", "result": "128 µg/mL"}
{"SMILES": "CN[C@H](CC(C)C)C(=O)N[C@H]1C(=O)N[C@@H](CC(N)=O)C(=O)N[C@H]2C(=O)N[C@H]3C(=O)N[C@H](C(=O)N[C@H](C(=O)O)c4cc(O)cc(O)c4-c4cc3ccc4O)[C@H](O)c3ccc(c(Cl)c3)Oc3cc2cc(c3O[C@@H]2O[C@H](CO)[C@@H](O)[C@H](O)[C@H]2O[C@H]2C[C@](C)(N)[C@H](O)[C@H](C)O2)Oc2ccc(cc2Cl)[C@H]1O", "test": "microbial killing, broth dilution", "system": "ATCC6538", "endpoint": "MBC", "result": "2 µM"}
{"SMILES": "COC(=O)c1cc(-c2cccc(NC(=O)Nc3cccc(Cl)c3)c2)on1", "test": "microbial growth, broth dilution", "system": "ATCC29213", "endpoint": "MIC", "result": "> 64 µg/mL"}
{"SMILES": "CCOc1ccc(-c2nc3ccccc3[nH]2)cc1", "test": "microbial growth, broth dilution", "system": "ATCC43300 MRSA", "conditions": "drug-resistant strain", "endpoint": "MIC", "result": "512 µg/mL"}
{"SMILES": "COC(=O)c1cc(-c2cccc(NC(=O)Nc3cccc(F)c3)c2)on1", "test": "microbial growth, broth dilution", "system": "ATCC29213", "endpoint": "MIC", "result": "> 64 µg/mL"}
{"SMILES": "Fc1cccc(Cl)c1-c1nc2ccccc2[nH]1", "test": "microbial growth, broth dilution", "system": "ATCC43300 MRSA", "conditions": "drug-resistant strain", "endpoint": "MIC", "result": "128 µg/mL"}
